High-throughput results (PubChem BioAssay)
Many of the other results were omitted from the sample, so hits are more common in it than they were.
LANA-nucl inh – inhibitors of KSHV LANA binding to nucleosomes | FITC-LANA1-23 / chicken nucleosome fluorescence polarization; active compounds read low | z-score (test concentration not listed) | 51,000 tested, 0.3% active | AID 720717;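 active = both repeat wells score below -2 in polarization z-score versus plate sample wells, excluding overly bright wells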
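Test system: purified chicken nucleosomes with FITC-labelled LANA N-terminal peptide (1-23); Input: 240 nM purified chicken nucleosomes (480 nM peptide binding sites), final; Medium: TEN-BT buffer, pH 7.5; Timing: 10–45 min, room temperature; Technique: fluorescence polarization, 480 nm excitation, 535 nm parallel and perpendicular emission; Replication: duplicates.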
BasE inh – BasE siderophore biosynthesis inhibition | 84,000 tested, 0.1% active | AID 485350 | purified BasE, fluorescence polarization binding displacement | inhibition, % (test concentration not listed); in the data active = inhibition above about 25%, passing the limit was not always enough;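 note: 0% = negative plate control signal and 100% = positive plate control signal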
An asterisk follows results filed as active; . = not tested or not shown; ! = not active in a repeat.

SMILES | LANA-nucl inh | BasE inh
C/C(=N\N=C1\NC(=O)C(CC(=O)Nc2ccc(C)c(Cl)c2)S1)C(C)(C)C (stereo not given) | -1.24 | 1.2
N#CC(C#N)=C(N)/C(C#N)=C\c1ccc(-c2ccccc2)o1 | -0.109 | 0.9
CCN1C(=O)c2ccccc2S(=O)c2ccc(C(=O)N3CCC(C)CC3)cc21 (stereo not given) | -0.591 | 1.3
Cc1nonc1NC(=O)CSc1ccccn1 | 0.419 | 57.3*
CCCCn1c(=S)[nH]c2sc3c(c2c1=O)CCCC3 | . | 3.8
CC(C)CCNC(=O)C1CCCN(S(=O)(=O)N2CCC3(CC2)OCCO3)C1 (stereo not given) | -2.17* | 1.6
CCc1nn(C)c2c(=O)c(=O)c2n(C)[nH]1 | . | 12.5
O=C1c2cccc3c(N4CCCCC4)ccc(c23)C(=O)N1c1ccccn1 | -6.18* | 17.6
C/C(CN1C(=O)c2ccccc2C1=O)=N\Nc1ccccc1Cl | . | -0.4
O=C(CSC1=NNC(c2ccccn2)S1)Nc1cccc(Cl)c1 (stereo not given) | -2.13* | 1.8
CCCCSC1=C(C#N)C(=O)NC(c2ccc(OC)cc2)S1 (stereo not given) | -0.364 | 4.0
COc1ccc(-c2csc(/C(C#N)=C(\O)CSc3nccn3C)n2)cc1OC | . | 30.9*
Cc1cccc(OCC(N)=O)c1 | . | 22.2
CC(C)c1nc2ccc(N)cc2s1 | 0.512 | 3.4
CC(=O)Nc1ccc(-c2nc3cc(C)ccc3o2)cc1 | -0.911 | 0.5
COc1ccc(S(=O)(=O)NNC(N)=S)cc1 | 0.255 | -0.6
COCC(C)Nc1oc(-c2ccc(Cl)cc2)nc1C#N (stereo not given) | . | -1.0
Cc1ccc(C)n1-c1ccc(C(=O)O)cc1O | -0.176 | 46.7*
CCOC(=O)N1CCN(S(=O)(=O)N2CCCC(C(=O)NCCC(C)C)C2)CC1 (stereo not given) | -0.252 | 1.0
Cc1ccnc(SCC(=O)N2CCc3ccccc3C2)n1 | . | 39.5*
O=C(CSc1ccccc1)CSc1ccccc1 | 0.989 | .
CC(C)N1CC=C2C(C1)C(c1ccccc1Cl)C(C#N)=C(N)C2(C#N)C#N (stereo not given) | -2.35* | 25.7*
Cc1nn(C)c2c(=O)c(=O)c2n(C)[nH]1 | -3.57* | 5.0
Cn1cccc1/C=C1/SC(=S)N(c2ccc(C(=O)O)cc2)C1=O | -0.202 | -37.1
N#C/C(=C\c1cn(CC(=O)NCC2CCCO2)c2ccccc12)C(=O)N1CCCC1 (stereo not given) | -0.17 | -1.5
SMILES | LANA-nucl inh | BasE inh
CC(=O)Nc1ccc2oc(C)nc2c1 | 1.06 | 36.6*
CCOC(=O)c1ccc(-c2ccc(/C=C(\C#N)C(=O)NCc3cccs3)o2)cc1 | 0.511 | -0.7
Cc1ccc(C(c2nnnn2C2CCCC2)N(C)C2CCCCC2)cc1 (stereo not given) | -0.661 | -0.8
O=C(Cc1ccc(F)cc1)Nc1cc(=O)[nH]c(=O)[nH]1 | -2.17* | 1.0
CCCN1CC=C2C(C#N)=C(N)C(C#N)(C#N)C(C(C)C)C2C1 (stereo not given) | -4.01* | 21.6
Cc1cc(C)nc(Nc2n[nH]c(COc3ccc4ccccc4c3)n2)n1 | 0.259 | -1.0
CCNCc1cccs1 | . | -1.6
c1cnc2c(c1)NC1(CCCCC1)N2 | -3.64* | 29.1
CN(C)/C=C1\SC(=S)N(c2ccc(Br)cc2)C1=O | -8.95* | 7.6
Nn1c(NNC(=O)c2ccccc2)nnc(-c2cccs2)c1=O | . | 1.8
CC1=C(C(=O)OC(C)C)C(c2ccccc2F)C(C#N)=C(N)O1 (stereo not given) | -0.174 | -3.0
NS(=O)(=O)c1cccc(S(=O)(=O)c2ccc(Cl)c(Cl)c2)c1 | -0.449 | -0.9
CCn1c(O)c(C=Nc2ccccc2)oc1=S | . | 1.9
O=C(Nn1cnc2c(cnn2-c2ccccc2)c1=O)c1ccccc1 | -2.08* | 0.1
CC(C)=NNC(=O)Cc1cn2ccsc2n1 | . | -2.1
Oc1ccc(Br)c2cccnc12 | 1.01 | 56.8*
CC(C)(C)c1cc(C(=O)CN2CCCCC2)cc(C(C)(C)C)c1O | 0.1 | 2.5
COc1ccc(-c2ccc(SC)nn2)cc1OC | -0.511 | -2.9
O=C(Cn1cc(/C=C2\NC(=S)N(c3ccccc3)C2=O)c2ccccc21)NCc1ccco1 | -2.29* | 13.2
O=C(c1csc(-c2ccccc2)n1)N(Cc1ccccn1)Cc1ccccn1 | -1.97* | .
N#CC(C(=O)Nc1ccccc1)=C1Nc2ccccc2N1 | . | 31.1*
O=C(Nc1ccc2c(c1)oc1ccccc12)C1CCCO1 (stereo not given) | -0.432 | 0.0
N#C/C(=C\c1ccc(-c2cccc(Cl)c2)o1)C(N)=O | -0.339 | -3.6
O=C1NC(c2ccc(F)cc2)(C(F)(F)F)C(=O)N1Cc1ccco1 (stereo not given) | -0.98 | 1.6
CCOC(=O)c1cc2c(=O)n3ccccc3nc2n(CC2CCCO2)c1=NC(C)=O (stereo not given) | 0.757 | -3.6
SMILES | LANA-nucl inh | BasE inh
COc1ccc2oc(=O)c(C(=O)NCCN3CCOCC3)cc2c1 | -0.305 | 0.1
CCN1CC=C2C(C#N)=C(N)C(C#N)(C#N)C(c3ccc(OC)c4ccccc34)C2C1 (stereo not given) | -0.78 | -0.5
Cc1nc2ccn(Cc3cccnc3)c(=O)c2cc1C(=O)NCCCc1ccco1 | -2.12* | 2.8
c1ccc2c(Nc3ccc4c(c3)OCCO4)c3c(nc2c1)CCC3 | -0.147 | 2.9
CCCCc1cc(=O)oc2c(CN(C)C)c(O)ccc12 | 0.708 | 20.0
O=C(CCCN1CCC(O)(c2ccc(Cl)cc2)CC1)c1ccc(F)cc1 | 0.319 | -5.5
O=C(CN1CCN(C2c3ccccc3-c3ccccc32)CC1)c1ccc2c(c1)OCO2 | 0.0085 | 0.8
CC(=O)N/N=C/c1cc(C(C)C)cc(/C=N/NC(C)=O)c1O | -3.89* | 20.4
CCc1nc2ccccc2c(C(=O)OCC(=O)c2ccc3c(c2)OCCO3)c1C | . | 0.6
CCSC1=NC2(CCCCC2)Nc2ccccc21 | . | 0.4
O=C(NCc1ccccc1)c1cccnc1Nc1ccccc1 | -1.1 | 0.4
CN(C)S(=O)(=O)c1ccc(C(=O)Oc2cc(=O)[nH]c3ccccc23)cc1 | . | -0.2
Cc1c(/C=N/NC(=O)COc2ccc(-c3ccccc3)cc2)cc(C#N)n1C | . | -0.4
CCC(=O)c1ccc(OCC(O)CNC2CCCCCC2)cc1 (stereo not given) | 0.159 | -1.5
CC1CCCC(C)N1C(=O)CSc1nnc(C(F)(F)F)n1N (stereo not given) | . | 2.2
CCc1ccc(C2CC(=O)Nc3c2c(C)nn3-c2nc3ccccc3s2)cc1 (stereo not given) | 2.63 | 0.2
Cc1cc(C(=O)O)ccc1-n1c(C)ccc1C | 0.204 | 3.4
Oc1ccc(Cl)c2cccnc12 | -0.116 | -1.2
CC1(C)NC(=O)C(C#N)=C(SCc2ccccc2)S1 | -1.16 | 37.8*
Cc1ccccc1NC(=O)COc1coc(CN2CCN(Cc3ccccc3)CC2)cc1=O | -0.344 | 2.4
COc1ccc(CNC(=O)c2cc3sccc3n2CC(=O)c2ccccc2)cc1 | -0.053 | 1.8
COc1ccc(CSC2=C(C#N)C(=O)NC3(CCCCC3)S2)cc1 | . | 38.9*
CC1CCN(S(=O)(=O)N2CCCC(C(=O)Nc3ccccc3C(=O)c3ccccc3)C2)CC1 (stereo not given) | -2.23* | -0.4
CC1(c2ccc(Cl)cc2)NC(=O)CS1 (stereo not given) | -2.4* | 0.8
CCCCCCn1c(=O)[nH]c2nc3cc(N)c(C)cc3nc2c1=O | . | 11.9
SMILES | LANA-nucl inh | BasE inh
O=C(Nc1ccccc1)c1cccnc1 | . | 11.5
COc1ccc(S(=O)(=O)c2ccc(O)cc2)cc1 | 0.132 | 51.2*
CC1(C)CC(=O)C(=CN2CCOCC2)C(=O)C1 | . | 1.9
Cc1cc(C)n(C(=O)CCCC(=O)O)n1 | -0.494 | 0.9
Cc1cccc(N2C(=O)c3cccc4c(N5CCNCC5)ccc(c34)C2=O)c1 | -0.455 | 15.5
CCN(CC)Cc1c(O)ccc2c1O/C(=C\c1ccccc1Cl)C2=O | -3* | 1.5
O=C(Nc1cccnc1)/C(N=Nc1cccnc1)=C(\O)c1ccccc1 | . | 32.0*
